Experimental data: the array DNA melting data of Ke et al. (doi:10.1101/2024.01.08.574731)

Experiments:
[1] = melting temperature; fluorescence melt of hairpins on a sequencing array, two-state fit, raised by 9.35 °C to match UV melts; conditions: sodium 0.088 M
Outline: (§1)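 Folding enthalpy and melting temperature come from bootstrapped two-state fits to Cy3 fluorescence of library hairpins carrying annealed Cy3 and quencher oligos on a sequenced MiSeq flow cell. Imaging was done in 50 mM Na-HEPES pH 8.0, 25 mM NaCl, stepping by 2.5 °C up to 60 °C, and signals were normalised to pre-quench Cy3 and to control constructs. Results of four replicates were combined by inverse variance, and fitted temperatures were raised by 9.35 °C to match UV melts.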

[2] = folding enthalpy; higher = less favourable; fluorescence melt of hairpins on a sequencing array, two-state fit; conditions: sodium 0.088 M
Outline: as §1

Sequence | Tm [1] | folding enthalpy [2]
GGTTGTGGAAACACGATC (.(.(((....))).).) | 34 °C | -21.9 kcal/mol
GATCAATCGTTGATC ((((((...)))))) | 40.4 °C | -26.8 kcal/mol
GTCTTACGAAAGTATGAC (((.(((....))).))) | 48.3 °C | -30.9 kcal/mol
GATCTGACCCAGATC ((((((...)))))) | 47.7 °C | -37.4 kcal/mol
GGTCCACGAAAGTGCACC (((.(((....))).))) | 44.5 °C | -25.9 kcal/mol
GCCGTGCGAAAGCAGCGC ((..(((....)))..)) | 55.9 °C | -13.9 kcal/mol
GATCAGCCGACTGATC ((((((....)))))) | 49.6 °C | -35.5 kcal/mol
GGTTGACGAAAGTCCACC (((.(((....))).))) | 50.5 °C | -32 kcal/mol
GGGTCAGGAAACCAACCC ((((..(....)..)))) | 33 °C | -15.7 kcal/mol
GCTTCGCGAAAGCGATGC ((.((((....)))).)) | 65.7 °C | -17.4 kcal/mol
GGGGCTGGAAACGGCCCC (((((.(....).))))) | 66.8 °C | -40.7 kcal/mol
GATCATGACGATGATC ((((((....)))))) | 50.8 °C | -40.3 kcal/mol
GCGAGATATCGC ((((....)))) | 56.9 °C | -24.3 kcal/mol
GGAGCCGGAAACGGTTCC (((.(((....))).))) | 58.5 °C | -45.1 kcal/mol
GATCGGCATTCCGATC ((((((....)))))) | 57 °C | -37.6 kcal/mol
GATCCAAGCTGGATC ((((((...)))))) | 50.5 °C | -28.8 kcal/mol
GGTGTGGGAAACCATGCC ((..(((....)))..)) | 45.5 °C | -30.7 kcal/mol
GATAAGACGAAAGTCATC (((..(((....)))))) | 26.7 °C | -15.2 kcal/mol
GATGCCACGAAAGTGATC (((..(((....)))))) | 20.2 °C | -9.92 kcal/mol
CGGGCGGAAACGCTGCCG ((((((....)))..))) | 45.8 °C | -16.8 kcal/mol
GATTATGGAAACGTAATC (((((.(....).))))) | 35.6 °C | -36.5 kcal/mol
GATCTTCAAAAAGATC ((((((....)))))) | 40.4 °C | -27.3 kcal/mol
GCTTGTGGAAACATAAGC ((((.((....)).)))) | 46.8 °C | -29.9 kcal/mol

Sequence | Tm [1] | folding enthalpy [2]
GATCATACCGATGATC ((((((....)))))) | 46.9 °C | -35.7 kcal/mol
GCGAGCGAAAGCTCTCGC ((((((....)))..))) | 52.3 °C | -17.4 kcal/mol
GCTTCGCGAAAGCATAGC (((..((....))..))) | 36.3 °C | -14.5 kcal/mol
GCGTGGCGAAAGCACCGC (((..((....))..))) | 62.2 °C | -31.9 kcal/mol
GATCAAGGCTTTGATC ((((((....)))))) | 50.1 °C | -42 kcal/mol
CGAACCGGAAACGGCTCG (((.(((....))).))) | 49.9 °C | -35.5 kcal/mol
GGGTTGGGAAACCGACTC (.((.((....)).)).) | 41.2 °C | -16.3 kcal/mol
GGAGGTCGAAAGACGTCC (((.(((....))).))) | 57.8 °C | -37.7 kcal/mol
GGGCACGAAAGTGGGCCC ((((((....)))..))) | 58.4 °C | -31.8 kcal/mol
GCCCGGCGAAAGCATGGC (((..((....))..))) | 56 °C | -19 kcal/mol
GGCTCACCGAAAGGTGCC (((..(((....)))))) | 39.6 °C | -10.9 kcal/mol
GACAAGGGAAACCCTGTC ((((.((....)).)))) | 42.5 °C | -27.8 kcal/mol
GTACAACCGAAAGGTTAC (((..(((....)))))) | 29.8 °C | -10.7 kcal/mol
GACTGCGAAAGCACGGTC ((((((....)))..))) | 42.4 °C | -12.4 kcal/mol
GCCATGCGAAAGCGTTGC ((.(.((....)).).)) | 43.6 °C | -18.1 kcal/mol
GATCTACAACTAGATC ((((((....)))))) | 34.1 °C | -25.6 kcal/mol
GAATGCGAAAGCATGTTC ((((((....)))..))) | 42.6 °C | -11.2 kcal/mol
GGCAGCGAAAGCTATGCC ((((((....)))..))) | 55.3 °C | -28.7 kcal/mol
GAGCACGGAAACGCGCTC ((((.((....)).)))) | 55.3 °C | -42.9 kcal/mol
GCTAGAGGAAACTCTAGC (((((((....))))))) | 58.5 °C | -44 kcal/mol
GCTATGCGAAAGCAGCGC ((..(((....)))..)) | 54.2 °C | -18.9 kcal/mol
GGGAGTCGAAAGACACCC (((.(((....))).))) | 56.9 °C | -30 kcal/mol
GATCCGACCTCGGATC ((((((....)))))) | 59.1 °C | -40.9 kcal/mol

Sequence | Tm [1] | folding enthalpy [2]
GCTTGCGAAAGCAAAAGC ((((((....)))..))) | 52.8 °C | -17.8 kcal/mol
GTCACCGAAAGGTGTGAC ((((((....)))..))) | 42.4 °C | -11.6 kcal/mol
GACGCGACGAAAGTCGTC (((..(((....)))))) | 35.5 °C | -8.11 kcal/mol
GATCTTCTAGAAGATC ((((((....)))))) | 49.6 °C | -40.9 kcal/mol
GCTACGGGAAACCATAGC ((((.((....)).)))) | 39.4 °C | -31 kcal/mol
GATCTCTAAGGAGATC ((((((....)))))) | 53.8 °C | -34.9 kcal/mol
GATCTCTCCCGAGATC ((((((....)))))) | 52.1 °C | -41.2 kcal/mol
GTTAGAGGAAACCCTAAC (((((.(....).))))) | 31.9 °C | -17.9 kcal/mol
CCCCAGAAATGGGG (((((....))))) | 52.2 °C | -16 kcal/mol
GTAGTGGGAAACCATTAC (((.(((....))).))) | 38.1 °C | -32 kcal/mol
GCACCGCGAAAGCATTGC (((..((....))..))) | 33.4 °C | -10.3 kcal/mol
GCTCCGCGAAAGCCAAGC (((..((....))..))) | 26.1 °C | -8.28 kcal/mol
GCCGAAGCGAAAGCTGGC (((..(((....)))))) | 57.1 °C | -31.6 kcal/mol
GCGTAGCGAAAGCTGGGC ((..(((....)))..)) | 49.3 °C | -12.1 kcal/mol
GATGATGGAAACGTCATC (((((.(....).))))) | 46.7 °C | -29.8 kcal/mol
GTCACCGAAAGGTGGAC ((((((....))).))) | 54.2 °C | -14.1 kcal/mol
GCACCTCGAAAGAGTTGC (((.(((....))).))) | 48.6 °C | -28.1 kcal/mol
GCCATGCGAAAGCGCGGC (((..((....))..))) | 59.2 °C | -20 kcal/mol
GAGCCCGAAAGGGTGCTC ((((((....)))..))) | 52.1 °C | -18.6 kcal/mol
GGAGAACGAAAGTTGTCC (((.(((....))).))) | 51.5 °C | -34.6 kcal/mol
GATCGAATCTCGATC ((((((...)))))) | 51 °C | -38.2 kcal/mol
TCAAGGAAACTTGA (((((....))))) | 32 °C | -8.95 kcal/mol
GCACTGCGAAAGCGGGGC ((.(.((....)).).)) | 67.2 °C | -33.5 kcal/mol

Sequence | Tm [1] | folding enthalpy [2]
GTCGCCGAAAGGCCCGAC ((((((....)))..))) | 37.4 °C | -11.6 kcal/mol
GGCAACGAAAGTTCTGCC ((((((....)))..))) | 40.4 °C | -27.3 kcal/mol
GATGCTGGAAACAGTATC (((.(((....))).))) | 47 °C | -33.8 kcal/mol
GAGGGTGGAAACGCCCTC (((((.(....).))))) | 57.6 °C | -44.3 kcal/mol
GATCATACTCATGATC ((((((....)))))) | 46.7 °C | -34 kcal/mol
GCAATTCGAAAGAAGTGC (((.(((....))).))) | 52.4 °C | -34.6 kcal/mol
GGACCTCGAAAGAGTTCC (((.(((....))).))) | 45 °C | -27.2 kcal/mol
GATCCCGAGGGGGATC ((((((....)))))) | 59.7 °C | -35.3 kcal/mol
GCGGACGAAAGTCGTCGC ((((((....)))..))) | 52.6 °C | -22.8 kcal/mol
GATCGAGATCTCGATC ((((((....)))))) | 55.7 °C | -50.6 kcal/mol
GCATACGAAAGTATGC ((((((....)))))) | 67.9 °C | -35.3 kcal/mol
GGCTCAGGAAACTGAACC ((.((((....)))).)) | 41.8 °C | -32.3 kcal/mol
GTGTTCGGAAACGAGTAC ((..(((....)))..)) | 31.2 °C | -18.9 kcal/mol
GCGCTTGGAAACAAACGC (((.(((....))).))) | 48 °C | -34.1 kcal/mol
GATCGTTTCACGATC ((((((...)))))) | 58.6 °C | -33.5 kcal/mol
GCGGCCACCGC ((((...)))) | 59.5 °C | -19.6 kcal/mol
GTCCAACGAAAGTTGAC (((.(((....)))))) | 45 °C | -14.7 kcal/mol
GGCCCAGGAAACTAGGCC ((((.((....)).)))) | 48.1 °C | -30.3 kcal/mol
GCGAACGAAAGTTAGCGC ((((((....)))..))) | 55.8 °C | -31 kcal/mol
GGTTTGCCGAAAGGCACC (((..(((....)))))) | 30.7 °C | -8.06 kcal/mol
GATCACTTCGGTGATC ((((((....)))))) | 57.4 °C | -40 kcal/mol
GGTTCTCGAAAGAGTACC (((.(((....))).))) | 46.7 °C | -26.1 kcal/mol
GGCTCCGAAAGGAGTGCC ((((((....)))..))) | 50 °C | -14.5 kcal/mol
